Legend:
GnRH neurons = settings: cited from earlier work
kisspeptin = test: SPR binding of RFRP-3 to immobilized kisspeptin; design: species or system rat; settings: Biacore T200
Summary of the method: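 Kisspeptin at 20 µg/ml in sodium acetate pH 5.5 was coupled to a CM5 chip (5,720 RU). Running buffer was PBS-P: 10 mM phosphate, 2.7 mM KCl, 137 mM NaCl, 0.05% P20, pH […]. Test peptide at 3.125–50 µM went over the detection and reference channels at 4 °C: 60 s injection, 15 µl/min, 15 min dissociation. Regeneration used 10 mM glycine-HCl pH 2.0 for 30 s; kinetic parameters were fitted.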

LH and FSH = settings: Japanese quail; cited from earlier work
mice = settings: cited from earlier work

## RFamide-related peptide-3 [RFRP-3]
GnRH neurons
  secretion of GnRH and expression and secretion of gonadotropin: inhibit the secretion of GnRH via its receptor on GnRH neurons, thus acting on the pituitary system to inhibit the expression and secretion of gonadotropin, LH and FSH
kisspeptin
  direct binding to kisspeptin (in words): could bind directly to kisspeptin

## SIKPSAYLPLRFa [GnIH, gonadotropin-inhibitory hormone]
LH and FSH
  secretion of LH and FSH: inhibit the secretion of LH and FSH in the brain of Japanese quail
mice
  expression levels of glucose transporter 4: increased the expression levels of glucose transporter 4
  food intake: increased food intake
  glucose uptake / glucose transporter 8 expression: reduced glucose uptake by downregulating the expression levels of glucose transporter 8
  synthesis of triglycerides in adipose tissue: increased the synthesis of triglycerides in adipose tissue
  testosterone synthesis: reduced testosterone synthesis

From paper PMC8593914 (Experimental and Therapeutic Medicine, 2021)
